test system: RBL-2H3; test: Inhibition of IgE receptor/FcERI mediated leukotriene release from rat RBL-2H3 cells; format: functional, cell-based
In short: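 RBL-2H3 rat mast cells were sensitized with monoclonal anti-DNP IgE ([…]) for 1 h at 37 °C, washed to remove unbound IgE, and overlaid with PIPES-buffered saline containing 1 mM CaCl2. Cells were preincubated with compound or vehicle, then challenged with 20 ng/mL DNP-BSA for 30 min at 37 °C and centrifuged at 200g for 10 min at 4 °C. LTC4 was measured in cell-free supernatants and reported as IC50.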

SMILES	IC50 [µM]
S=C(NCCc1c[nH]c2ccccc12)Nc1ccc(Br)cn1	6.1
CCOC(=O)Cc1csc(/N=C(\S)N[C@H](C)c2cccc3ccccc23)n1	0.002
Cc1ccc(N/C(S)=N/[C@H](C)c2cccc3ccccc23)nc1	0.005
C[C@H](/N=C(\S)Nc1nccs1)c1cccc2ccccc12	> 100
Cc1cccc(N/C(S)=N/[C@@H](C)c2cccc3ccccc23)n1	1.6
C[C@@H](/N=C(\S)Nc1ccccn1)c1cccc2ccccc12	> 100
C[C@@H](/N=C(\S)Nc1nccs1)c1cccc2ccccc12	> 100
Cc1ccc(N/C(S)=N/[C@@H](C)c2cccc3ccccc23)nc1	> 100
Cc1cc(C)nc(N/C(S)=N/[C@H](C)c2cccc3ccccc23)c1	> 100
C[C@H](/N=C(\S)Nc1ccccn1)c1cccc2ccccc12	> 100
Oc1ccc(CC/N=C(\S)Nc2ccc(Br)cn2)cc1	16.8
C[C@H](/N=C(\S)Nc1nc2ccccc2s1)c1cccc2ccccc12	> 100
S=C(NCCc1c[nH]c2ccccc12)Nc1ccc(Cl)cn1	4.9
C[C@H](/N=C(\S)Nc1ccc(Br)cn1)c1cccc2ccccc12	> 100
C[C@@H](/N=C(\S)Nc1ccc(Cl)cn1)c1cccc2ccccc12	> 100
Cc1csc(N/C(S)=N/[C@@H](C)c2cccc3ccccc23)n1	83.2
C[C@@H](/N=C(\S)Nc1nc2ccccc2s1)c1cccc2ccccc12	18.9
Cc1cccc2sc(N/C(S)=N/[C@H](C)c3cccc4ccccc34)nc12	> 100
Oc1ccc(CC/N=C(\S)Nc2ccccn2)cc1	8.5
Oc1ccc(CC/N=C(\S)Nc2ccc(Cl)cn2)cc1	12.6
COc1ccc2nc(/N=C(\S)N[C@H](C)c3cccc4ccccc34)sc2c1	> 100
Cc1csc(N/C(S)=N/[C@H](C)c2cccc3ccccc23)n1	25.9
Cc1cc(C)nc(N/C(S)=N/[C@@H](C)c2cccc3ccccc23)c1	> 100
COc1cc2ncnc(Nc3cc(Br)c(O)c(Br)c3)c2cc1OC	6.8
Cc1cccc2sc(N/C(S)=N/[C@@H](C)c3cccc4ccccc34)nc12	> 100
CCOC(=O)Cc1csc(/N=C(\S)N[C@@H](C)c2cccc3ccccc23)n1	0.002
